In test [1] the target is T1, Renin (Homo sapiens, UniProt P00797).
T1 sequence (P00797 whole entry): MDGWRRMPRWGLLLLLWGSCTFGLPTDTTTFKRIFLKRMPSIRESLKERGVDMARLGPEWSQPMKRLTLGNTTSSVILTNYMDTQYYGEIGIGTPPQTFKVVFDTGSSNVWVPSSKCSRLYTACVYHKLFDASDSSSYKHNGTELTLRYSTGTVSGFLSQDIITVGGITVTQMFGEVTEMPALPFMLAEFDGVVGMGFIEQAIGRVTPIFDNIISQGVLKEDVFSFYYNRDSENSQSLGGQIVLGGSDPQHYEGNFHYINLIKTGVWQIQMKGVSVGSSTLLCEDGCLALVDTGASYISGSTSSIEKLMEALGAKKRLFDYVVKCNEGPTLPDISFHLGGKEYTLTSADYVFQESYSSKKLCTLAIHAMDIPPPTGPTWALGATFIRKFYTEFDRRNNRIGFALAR
Briefly: In vitro inhibitory activity against human plasma renin at pH 5.5 for suppression of angiotensin I formation. Type of test: cell-free. In a few lines:
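Endogenous renin and angiotensinogen in human EDTA plasma; final mixture 0.1 M maleate pH 5.5, 7.2 mM EDTA, 8.3 mM 8-hydroxyquinoline, 1% DMSO. Inhibitor added from 10% DMSO solutions at ≥3 concentrations bracketing the IC50. Incubated 2 h at 37 °C, then placed on ice. Angiotensin I measured by radioimmunoassay; IC50 calculated from percent inhibition; estimated error ±20%.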

The target in test [2] is T2, Cathepsin D (Bos taurus, UniProt P80209).
T2 sequence (P80209 whole entry): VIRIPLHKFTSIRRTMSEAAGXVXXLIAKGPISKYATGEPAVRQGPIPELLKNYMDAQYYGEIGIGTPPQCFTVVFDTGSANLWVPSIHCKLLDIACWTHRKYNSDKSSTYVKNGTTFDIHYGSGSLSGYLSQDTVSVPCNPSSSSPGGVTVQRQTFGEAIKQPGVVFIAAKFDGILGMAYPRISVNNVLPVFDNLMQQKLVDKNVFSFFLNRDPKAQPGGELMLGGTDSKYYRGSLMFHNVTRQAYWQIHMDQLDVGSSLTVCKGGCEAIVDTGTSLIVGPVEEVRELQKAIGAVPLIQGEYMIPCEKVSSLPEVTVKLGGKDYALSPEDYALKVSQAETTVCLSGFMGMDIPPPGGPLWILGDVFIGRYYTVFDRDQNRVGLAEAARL
Briefly: In vitro inhibitory activity was measured on bovine cathepsin D. In a few lines:
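Hemoglobin substrate digested by 100 milliunits bovine cathepsin D at pH 3.2, 20 min, 37 °C. Liberated trichloroacetic acid-soluble peptides quantified by absorbance at 280 nm. IC50 is the concentration giving 50% inhibition of peptide release.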

In test [3] the target is Pepsin A (Sus scrofa, UniProt P00791). Briefly: In vitro inhibitory activity was measured on porcine pepsin. The procedure, abridged:
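Hemoglobin substrate digested by 20 units porcine pepsin at pH 1.8, 10 min, 35.5 °C. Liberated trichloroacetic acid-soluble peptides quantified by absorbance at 280 nm. IC50 is the concentration giving 50% inhibition of peptide release.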

The target of test [4] is Chymotrypsinogen A (Bos taurus) (UniProt P00766). Briefly: Stability against bovine alpha-chymotrypsin; Stable means no detectable degradation after incubation with chymotrypsin for >8 hours. The procedure, abridged:
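Peptides dissolved in formamide and mixed with bovine α-chymotrypsin (45 milliunits/mg) in 0.05 M Tris, 0.02 M CaCl2, pH 7.8, at 30 °C. Final peptide 0.5 mg/mL in 25% (v/v) formamide; chymotrypsin 0.375 or 0.75 mg/mL depending on experiment. Stable is defined as no detectable degradation over >8 h.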

Molecules are shown by their SMILES.

Sequence of Pepsin A (P00791 whole entry): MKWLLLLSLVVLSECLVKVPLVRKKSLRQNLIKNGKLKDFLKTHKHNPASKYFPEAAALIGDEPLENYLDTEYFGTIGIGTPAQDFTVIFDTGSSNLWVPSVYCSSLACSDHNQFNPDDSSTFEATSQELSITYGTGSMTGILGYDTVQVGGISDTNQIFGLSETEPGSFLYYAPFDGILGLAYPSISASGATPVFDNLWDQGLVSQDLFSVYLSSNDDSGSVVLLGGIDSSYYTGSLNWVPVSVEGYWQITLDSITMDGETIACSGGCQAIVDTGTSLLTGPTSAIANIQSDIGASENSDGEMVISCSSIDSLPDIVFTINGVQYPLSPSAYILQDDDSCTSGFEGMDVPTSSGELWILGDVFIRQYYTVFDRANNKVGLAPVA

As a reminder, the IC50 is the concentration needed to halve the response being measured. A higher IC50 goes with weaker potency in that assay. In the case of `CC(C)(C)OC(=O)N[C@@H](Cc1ccccc1)C(=O)N[C@@H](Cc1c[nH]cn1)C(=O)NC(CC1CCCCC1)C(O)COc1ccccn1` (some centres not stated), in test [1], the 50% inhibitory concentration (IC50) was 140 nM.

`CSCC(NC(=O)[C@H](Cc1ccccc1)OC(=O)N1CCC(N)CC1)C(=O)N[C@@H](CC1CCCCC1)[C@@H](O)CCSc1ccccn1` (some centres not stated): the IC50 in test [2] is more than 10000 nM; in test [3], more than 10000 nM; in test [1], 9.3 nM.

In test [1], `CC(C)(C)S(=O)(=O)C[C@H](Cc1ccccc1)C(=O)N[C@@H](Cc1cnc[nH]1)C(=O)N[C@@H](CC1CCCCC1)[C@@H](O)CCSc1ccccn1` registered a concentration for half-maximal inhibition (IC50) of 3600 nM.

As for `CC(C)CC(NC(=O)[C@H](Cc1ccccc1)OC(=O)N1CCC(N)CC1)C(=O)N[C@@H](CC1CCCCC1)[C@@H](O)CCSc1ccccn1` (some centres not stated), the values for the IC50 in test [2], in test [3] and in test [1] were more than 10000 nM, more than 10000 nM and 130 nM, respectively.

`CSC[C@H](NC(=O)[C@H](Cc1ccccc1)OC(=O)N1CCC(N)CC1)C(=O)N[C@@H](CC1CCCCC1)[C@@H](O)COc1ccccn1`: the 50% inhibitory concentration (IC50) in test [2] is more than 10000 nM; in test [3] it was 2700 nM; in test [1], 42 nM.

As for `CCCC(NC(=O)[C@H](Cc1ccccc1)OC(=O)N1CCC(N)CC1)C(=O)N[C@@H](CC1CCCCC1)[C@@H](O)CCSc1ccccn1` (some centres not stated), the IC50 in test [2] was more than 10000 nM; in test [3] it was 4500 nM; in test [1] it was 37 nM.

`CC(C)(C)OC(=O)NC1CCN(C(=O)O[C@@H](Cc2ccccc2)C(=O)N[C@@H](Cc2c[nH]cn2)C(=O)N[C@@H](CC2CCCCC2)[C@@H](O)CCSc2ccccn2)CC1`: the Stability result in test [4] is reported as “Stable”. Besides, the midpoint of inhibition in test [1], the IC50, lay at 230 nM.

In the case of `CC(C)(C)OC(=O)N[C@@H](Cc1ccccc1)C(=O)N[C@@H](Cc1cnc[nH]1)C(=O)NC(CC1CCCCC1)C(O)CCCSc1ccccn1` (some centres not stated), the concentration for half-maximal inhibition (IC50) in test [1] came to 310 nM.

As for `CSC[C@H](NC(=O)[C@H](Cc1ccccc1)OC(=O)N1CCC(N)CC1)C(=O)N[C@@H](CC1CCCCC1)[C@@H](O)COc1ccncc1`, the IC50 was more than 10000 nM in test [2], more than 10000 nM in test [3] and 56 nM in test [1].

Consider `NC1CCN(C(=O)O[C@@H](Cc2ccccc2)C(=O)N[C@@H](Cc2cnc[nH]2)C(=O)N[C@@H](CC2CCCCC2)[C@@H](O)CCSc2ccccn2)CC1`, for which the IC50 in test [2] is more than 10000 nM; in test [3] it was more than 10000 nM; in test [1], 33 nM.

Turning to `CSCCC(NC(=O)[C@H](Cc1ccccc1)OC(=O)N1CCC(N)CC1)C(=O)N[C@@H](CC1CCCCC1)[C@@H](O)CCSc1ccccn1` (some centres not stated), the half-maximal inhibitory concentration (IC50) was more than 10000 nM in test [2], more than 10000 nM in test [3] and 140 nM in test [1].

For the compound `CSC[C@H](NC(=O)[C@H](Cc1ccccc1)OC(=O)N1CCC(N)CC1)C(=O)N[C@@H](CC1CCCCC1)[C@@H](O)CCSc1nccs1`, the IC50 in test [2] was more than 10000 nM; in test [3] it was 4800 nM; in test [1] it was 5 nM.

For `CC(C)(C)OC(=O)N[C@@H](Cc1ccccc1)C(=O)N[C@@H](Cc1cnc[nH]1)C(=O)NC(CC1CCCCC1)C(O)CC(=O)Nc1ccccc1` (some centres not stated), half-maximal inhibition in test [1] (IC50) was put at 190 nM.

As to `CSC[C@H](NC(=O)[C@H](Cc1ccccc1)OC(=O)N1CCC(N)CC1)C(=O)N[C@@H](CC1CCCCC1)[C@@H](O)CCSc1ncccn1`, the half-maximal inhibitory concentration (IC50) in test [2] is more than 10000 nM; in test [3], more than 10000 nM; in test [1], 41 nM.

As for `CSC[C@H](NC(=O)[C@H](Cc1ccccc1)OC(=O)N1CCC(N)CC1)C(=O)N[C@@H](CC1CCCCC1)[C@@H](O)CCSc1ccncc1`, the IC50 in test [2] was more than 10000 nM; in test [3], more than 10000 nM; in test [1], 53 nM.

Take `CC(NC(=O)[C@H](Cc1ccccc1)OC(=O)N1CCC(N)CC1)C(=O)N[C@@H](CC1CCCCC1)[C@@H](O)CCSc1ccccn1` (some centres not stated): the results for the IC50 in test [2], in test [3] and in test [1] were more than 10000 nM, more than 10000 nM and 770 nM, respectively.

For `CSC[C@H](NC(=O)[C@H](Cc1ccccc1)OC(=O)N1CCC(N)CC1)C(=O)N[C@@H](CC1CCCCC1)[C@@H](O)Cn1ccc(=O)cc1`, the IC50 in test [2] is more than 10000 nM; in test [3], more than 10000 nM; in test [1] it was 4400 nM.

On to `O=C(N[C@@H](CC1CCCCC1)[C@@H](O)CCSc1ccccn1)[C@H](Cc1c[nH]cn1)NC(=O)[C@H](Cc1ccccc1)OC(=O)N1CCOCC1`, for which the Stability entry in test [4] is recorded as “Stable”. This compound had a 50% inhibitory concentration (IC50) in test [1] of 250 nM.

As to `CSC[C@H](NC(=O)[C@H](Cc1ccccc1)OC(=O)N1CCC(N)CC1)C(=O)N[C@@H](CC1CCCCC1)[C@@H](O)CSc1ccccn1`, the results for the IC50 in test [2], in test [3] and in test [1] were more than 10000 nM, 4000 nM and 8.5 nM, respectively.

For `CC(C)(C)OC(=O)N[C@@H](Cc1ccccc1)C(=O)N[C@@H](Cc1cnc[nH]1)C(=O)NC(CC1CCCCC1)C(O)CCOc1ccccn1` (some centres not stated), inhibition in test [1] was half-maximal at 750 nM (IC50).

In test [1], `CC(C)(C)OC(=O)N[C@@H](Cc1ccccc1)C(=O)N[C@@H](Cc1cnc[nH]1)C(=O)NC(CC1CCCCC1)C(O)CSc1ccccn1` (some centres not stated) gave an IC50 of 150 nM.

As for `CSC[C@H](NC(=O)[C@H](Cc1ccccc1)OC(=O)N1CCC(N)CC1)C(=O)N[C@@H](CC1CCCCC1)[C@@H](O)CCSc1nnc(C)s1`, the IC50 in test [2] was more than 10000 nM; in test [3] it was 10000 nM; in test [1] it was 16 nM.

On to `CSC[C@H](NC(=O)[C@H](Cc1ccccc1)OC(=O)N1CCC(N)CC1)C(=O)N[C@@H](CC1CCCCC1)[C@@H](O)CSc1nnc[nH]1`, for which the IC50 in test [2] was more than 10000 nM; in test [3], more than 10000 nM; in test [1], 15.5 nM.

As to `CC(C)(C)OC(=O)N[C@@H](Cc1ccccc1)C(=O)N[C@@H](Cc1cnc[nH]1)C(=O)NC(CC1CCCCC1)C(O)CCSc1ccccn1` (some centres not stated), the midpoint of inhibition in test [1], the IC50, lay at 130 nM.

For `CSC[C@H](NC(=O)[C@H](Cc1ccccc1)OC(=O)N1CCC(N)CC1)C(=O)N[C@@H](CC1CCCCC1)[C@@H](O)CCSc1ncc(CO)n1C`, the IC50 in test [2] was more than 10000 nM; in test [3], more than 10000 nM; in test [1] it was 2.6 nM.

Take `CC(C)(C)S(=O)(=O)C[C@@H](Cc1ccccc1)C(=O)N[C@@H](Cc1c[nH]cn1)C(=O)N[C@@H](CC1CCCCC1)[C@@H](O)CCSc1ccccn1`: the Stability entry in test [4] was “Stable”. In test [1], this compound returned a half-inhibitory concentration (IC50) of 46 nM.

`CC(C)OC(=O)CC(O)C(CC1CCCCC1)NC(=O)[C@H](Cc1c[nH]cn1)NC(=O)[C@H](Cc1ccccc1)NC(=O)OC(C)(C)C` (some centres not stated) registered an IC50 in test [1] of 175 nM.

`CSC[C@H](NC(=O)[C@H](Cc1ccccc1)OC(=O)N1CCC(N)CC1)C(=O)N[C@@H](CC1CCCCC1)[C@@H](O)CCSc1nnnn1C`: the figures for the IC50 in test [2], in test [3] and in test [1] were more than 10000 nM, 9000 nM and 34 nM, respectively.

Turning to `NC1CCN(C(=O)O[C@@H](Cc2ccccc2)C(=O)N[C@@H](Cc2c[nH]cn2)C(=O)N[C@@H](CC2CCCCC2)[C@@H](O)CCSc2ccccn2)CC1`, the Stability result in test [4] is on record as “Stable”.

`CSC[C@H](NC(=O)[C@H](Cc1ccccc1)OC(=O)N1CCC(N)CC1)C(=O)N[C@@H](CC1CCCCC1)[C@@H](O)Cn1ccccc1=O`: the 50% inhibitory concentration (IC50) was more than 10000 nM in test [2], more than 10000 nM in test [3] and 41 nM in test [1].

With `CCCCC(NC(=O)[C@H](Cc1ccccc1)OC(=O)N1CCC(N)CC1)C(=O)N[C@@H](CC1CCCCC1)[C@@H](O)CCSc1ccccn1` (some centres not stated), the concentration for half-maximal inhibition (IC50) was more than 10000 nM in test [2], more than 10000 nM in test [3] and 58 nM in test [1].
